Test results as given in ChEMBL document CHEMBL4017539, “Oral Delivery of Propofol with Methoxymethylphosphonic Acid as the Delivery Vehicle” (J Med Chem, 2017).

Tests used:
Mus musculus [1] = assay: Anesthetic activity in ICR mouse assessed as loss of righting reflex at 200 mg equiv/kg parent drug administered via oral gavage relative to control; format: functional
Method in brief: (§1)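 Male and female ICR mice (20 ± 2 g), fasted overnight, dosed by gavage in 10% DMSO, 20% Solutol HS-15, 70% saline (n = 10/group for diastereoisomeric mixtures, n = 6/group for single diastereoisomers). Mice were placed on their backs until righting stopped. Read-outs were onset of LORR, anesthetic duration, percent with LORR and percent mortality per group.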

[2] = Toxicity in ICR mouse assessed as death at 200 mg equiv/kg parent drug administered via oral gavage relative to control; details: in vivo; method in brief: as §1
Mus musculus [3] = assay: Anesthetic activity in ICR mouse assessed as onset time for loss of righting reflex at 200 mg equiv/kg parent drug administered via oral gavage; format: functional; method in brief: as §1
Mus musculus [4] = assay: Anesthetic activity in ICR mouse assessed as anesthetic duration time at 200 mg equiv/kg parent drug administered via oral gavage; format: functional; method in brief: as §1
Mus musculus [5] = assay: Anesthetic activity in ICR mouse assessed as loss of righting reflex at 100 mg equiv/kg parent drug administered via oral gavage relative to control; format: functional; method in brief: as §1
Mus musculus [6] = assay: Anesthetic activity in ICR mouse assessed as onset time for loss of righting reflex at 100 mg equiv/kg parent drug administered via oral gavage; format: functional; method in brief: as §1
Mus musculus [7] = assay: Anesthetic activity in ICR mouse assessed as anesthetic duration time at 100 mg equiv/kg parent drug administered via oral gavage; format: functional; method in brief: as §1
[8] = Toxicity in ICR mouse assessed as death at 100 mg equiv/kg parent drug administered via oral gavage relative to control; details: in vivo; method in brief: as §1
[9] = Cmax in Beagle dog at 10 mg/kg, po by LC-MS/MS analysis; format: ADME, organism-based, Canis lupus familiaris; design: dose 10 mg/kg, route oral; details: in vivo
Method in brief: (§2)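 Beagle dogs (n=3/group) received a single i.v. bolus of parent drug, then after a one-week washout received the prodrug i.g. in 5% DMSO, 5% Solutol HS-15 (30%, w/v), 90% saline. Heparinized blood was taken to 24 h, and plasma was obtained at 2–8 °C and stored at -80 °C. Parent drug was measured by LC-MS/MS and analysed non-compartmentally. Oral bioavailability was oral versus i.v. exposure to the active compound.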

[10] = Oral bioavailability in Beagle dog at 10 mg/kg by LC-MS/MS analysis; format: ADME, organism-based, Canis lupus familiaris; details: in vivo; method in brief: as §2
[11] = Cmax in Beagle dog at 1 mg/kg, iv administered as single bolus dose by LC-MS/MS analysis; format: ADME, organism-based, Canis lupus familiaris; design: dose 1 mg/kg, route intravenous; details: in vivo; method in brief: as §2
[12] = Half life in Beagle dog at 1 mg/kg, iv administered as single bolus dose by LC-MS/MS analysis; format: ADME, organism-based, Canis lupus familiaris; details: in vivo; method in brief: as §2
[13] = AUC (0 to t) in Beagle dog at 10 mg/kg, po by LC-MS/MS analysis; format: ADME, organism-based, Canis lupus familiaris; details: in vivo
[14] = AUC (0 to t) in Beagle dog at 1 mg/kg, iv administered as single bolus dose by LC-MS/MS analysis; format: ADME, organism-based, Canis lupus familiaris; details: in vivo
[15] = Half life in Beagle dog at 10 mg/kg, po by LC-MS/MS analysis; format: ADME, organism-based, Canis lupus familiaris; details: in vivo; method in brief: as §2
[16] = AUC (0 to t) in Beagle dog at 0.2 mg/kg, iv administered as single bolus dose by LC-MS/MS analysis; format: ADME, organism-based, Canis lupus familiaris; details: in vivo
[17] = Cmax in Beagle dog at 0.2 mg/kg, iv administered as single bolus dose by LC-MS/MS analysis; format: ADME, organism-based, Canis lupus familiaris; design: dose 0.2 mg/kg, route intravenous; details: in vivo
Method in brief: (§3)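 Beagle dogs (n=3/group) received the parent drug as an intravenous bolus. Heparinized blood was drawn pre-dose and at 2, 5, 10, 20 and 30 min and 1, 2, 4, 6, 8, 10, 12 and 24 h. Plasma was separated by centrifugation at 2–8 °C and stored at -80 °C. Parent drug was measured by LC-MS/MS, and parameters were derived by non-compartmental analysis.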

[18] = Half life in Beagle dog at 0.2 mg/kg, iv administered as single bolus dose by LC-MS/MS analysis; format: ADME, organism-based, Canis lupus familiaris; details: in vivo; method in brief: as §3
[19] = Cmax in Beagle dog at 2 mg/kg, iv administered as single bolus dose by LC-MS/MS analysis; format: ADME, organism-based, Canis lupus familiaris; design: dose 2 mg/kg, route intravenous; details: in vivo; method in brief: as §2
[20] = AUC (0 to t) in Beagle dog at 2 mg/kg, iv administered as single bolus dose by LC-MS/MS analysis; format: ADME, organism-based, Canis lupus familiaris; details: in vivo
[21] = Half life in Beagle dog at 2 mg/kg, iv administered as single bolus dose by LC-MS/MS analysis; format: ADME, organism-based, Canis lupus familiaris; details: in vivo; method in brief: as §2
Mus musculus [22] = assay: Sleep promoting activity in po dosed ICR mouse assessed as increase in pentobarbital induced sleep time administered 5 mins before pentobarbital injection; format: functional, organism-based
Method in brief: (§4)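 Fasted male and female ICR mice (n=10/group) received vehicle or 55, 65 or 75 mg/kg orally in 10% DMSO, 20% Solutol HS-15 (30%, w/v), 70% saline, 5 min before pentobarbital 40 mg/kg i.p. Sleep duration ran from falling asleep to recovery of the righting reflex. Data are mean ± SEM versus vehicle.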

Mus musculus [23] = assay: Sleep promoting activity in ICR mouse assessed as pentobarbital induced sleep time at 75 mg/kg, po administered 5 mins before pentobarbital injection (reference value: 33 +/- 20 min); format: functional; method in brief: as §4
Mus musculus [24] = assay: Sleep promoting activity in ICR mouse assessed as pentobarbital induced sleep time at 65 mg/kg, po administered 5 mins before pentobarbital injection (reference value: 33 +/- 20 min); format: functional; method in brief: as §4
in vivo [25] = details: Beagle, dog, po, 6.9 mg/kg
in vivo [26] = details: Beagle, dog, iv, 3 mg/kg
in vivo [27] = details: Beagle, dog, po, 6.9 mg/kg; remark: listed apart in the source
in vivo [28] = details: Beagle, dog, iv, 3 mg/kg; remark: listed apart in the source
[29] = Half life in Beagle dog at 6.9 mg/kg, po by LC-MS/MS analysis; details: in vivo
[30] = Half life in Beagle dog at 3 mg/kg, iv administered as single bolus dose by LC-MS/MS analysis; details: in vivo
in vivo [31] = details: Beagle, dog, po, 6.9 mg/kg; remark: listed apart in the source

In the case of `CCOC(=O)[C@H](C)NP(=O)(COC)Oc1c(C(C)C)cccc1C(C)C` (stereo partly specified), the Activity (Mus musculus [1]) was 100%, the mortality [2] was 10% and the Time (Mus musculus [3]) was 4.5 min. The Time (Mus musculus [4]) was 60.31 min.
In the case of `COCP(=O)(N[C@@H](C)C(=O)OCC(C)C)Oc1c(C(C)C)cccc1C(C)C` (stereo partly specified), the Activity (Mus musculus [1]) was 100%, the mortality [2] was 10% and the Time (Mus musculus [3]) was 8.36 min. The Time (Mus musculus [4]) was 24.47 min.
In the case of `COCP(=O)(N[C@@H](C)C(=O)OCc1ccccc1)Oc1c(C(C)C)cccc1C(C)C` (stereo partly specified), the Activity (Mus musculus [1]) was 50%, the mortality [2] was 10% and the Time (Mus musculus [3]) was 9.34 min. For the same compound, the Time (Mus musculus [4]) was 94.61 min.
With `CCOC(=O)[C@H](C)N[P@@](=O)(COC)Oc1c(C(C)C)cccc1[C@H](C)C1CC1` the Activity (Mus musculus [5]) was 100%, the Time (Mus musculus [6]) was 4.35 min and the Time (Mus musculus [7]) was 85.23 min. The mortality [8] was 17%.
Compound `CCOC(=O)CNP(=O)(COC)Oc1c(C(C)C)cccc1C(C)C` (stereo unspecified) has an Activity (Mus musculus [1]) of 70%, a mortality [2] of 0% and a Time (Mus musculus [3]) of 14.37 min. The Time (Mus musculus [4]) was 32.48 min.
`C=CCN1CC[C@]23c4c5ccc(O)c4O[C@H]2C(=O)CC[C@@]3(O)[C@H]1C5` [NALOXONE] showed a Cmax [9] of 43 ng/mL, a bioavailability [10] of 9.6% and a Cmax [11] of 196 ng/mL. It also gave a half-life [12] of 22.8 min, an AUC(0-t) [13] of 117 ng·h/mL and an AUC(0-t) [14] of 122 ng·h/mL. The half-life [15] was 539 min.
`CCOC(=O)[C@@H](C)NP(=O)(COC)Oc1c(C(C)C)cccc1C(C)C` (stereo partly specified) gave an Activity (Mus musculus [1]) of 100%, a mortality [2] of 10% and a Time (Mus musculus [3]) of 9.48 min. It also gave a Time (Mus musculus [4]) of 44.8 min.
In the case of `C[C@]12CC[C@@H]3c4ccc(O)cc4CC[C@H]3[C@@H]1CC[C@@H]2O` [ESTRADIOL], the AUC(0-t) [16] was 28 ng·h/mL, the Cmax [17] was 76 ng/mL and the half-life [18] was 16.2 min.
Work on `CCOC(=O)[C@H](C)NP(=O)(CO)Oc1c(C(C)C)cccc1C(C)C` (stereo partly specified) yielded an Activity (Mus musculus [1]) of 40%, a mortality [2] of 10% and a Time (Mus musculus [3]) of 6.91 min. For the same compound, the Time (Mus musculus [4]) was 19.19 min.
`CCOC(=O)C(C)(C)NP(=O)(COC)Oc1c(C(C)C)cccc1C(C)C` (stereo unspecified) gave an Activity (Mus musculus [1]) of 100%, a mortality [2] of 20% and a Time (Mus musculus [3]) of 6.74 min. It also gave a Time (Mus musculus [4]) of 115.9 min.
Compound `CCOC(=O)[C@H](C)N[P@@](=O)(COC)Oc1c(C(C)C)cccc1C(C)C` has an Activity (Mus musculus [1]) of 33%, a mortality [2] of 0% and a Time (Mus musculus [3]) of 9.68 min. It also gave a Time (Mus musculus [4]) of 47.24 min.
Compound `CC(C)c1cccc([C@H](C)C2CC2)c1O` [CIPEPOFOL] has a Cmax [9] of 233 ng/mL, a bioavailability [10] of 7.7% and a Cmax [19] of 1610 ng/mL. For the same compound, the AUC(0-t) [13] was 162 ng·h/mL, the AUC(0-t) [20] was 417 ng·h/mL and the half-life [15] was 26.4 min. For the same compound, the half-life [21] was 12 min.
In the case of `CCOC(=O)[C@H](C)N[P@](=O)(COC)Oc1c(C(C)C)cccc1C(C)C`, the Activity (Mus musculus [22]) was “Dose-dependent effect”, the Activity (Mus musculus [1]) was 100% and the Time (Mus musculus [23]) was 82 min. For the same compound, the mortality [2] was 0%, the Time (Mus musculus [3]) was 4.38 min and the Time (Mus musculus [4]) was 40.1 min. It also gave a Time (Mus musculus [24]) of 69 min.
Compound `COCP(=O)(N[C@@H](C)C(=O)OC(C)C)Oc1c(C(C)C)cccc1C(C)C` (stereo partly specified) has an Activity (Mus musculus [1]) of 40%, a mortality [2] of 0% and a Time (Mus musculus [3]) of 12.7 min. For the same compound, the Time (Mus musculus [4]) was 59.38 min.
`CCOC(=O)[C@H](C)NP(=O)(COC)Oc1c(C(C)C)cccc1[C@H](C)C1CC1` (stereo partly specified) showed an Activity (Mus musculus [5]) of 100%, a Time (Mus musculus [6]) of 4.49 min and a Time (Mus musculus [7]) of 74.44 min. It also gave a mortality [8] of 50%.
For `CCOC(=O)[C@H](C)N[P@](=O)(COC)Oc1c(C(C)C)cccc1[C@H](C)C1CC1`, the Activity (Mus musculus [5]) was 100%, the Time (Mus musculus [6]) was 3.98 min and the Time (Mus musculus [7]) was 107.68 min. For the same compound, the mortality [8] was 0%.
Compound `CCc1c2c(nc3ccc(O)cc13)-c1cc3c(c(=O)n1C2)COC(=O)[C@]3(O)CC` [7-ETHYL-10-HYDROXYCAMPTOTHECIN] has a Cmax [19] of 983 ng/mL, an AUC(0-t) [20] of 410 ng·h/mL and a half-life [21] of 160 min.
`CCOC(=O)[C@H](C)NP(=O)(CN1CCOCC1)Oc1c(C(C)C)cccc1C(C)C` (stereo partly specified) gave an Activity (Mus musculus [1]) of 60%, a mortality [2] of 10% and a Time (Mus musculus [3]) of 7.65 min. The Time (Mus musculus [4]) was 16.18 min.
In the case of `CC(C)c1cccc(C(C)C)c1O` [PROPOFOL], the Cmax (in vivo [25]) was 97 ng/mL, the AUC(0-t) (in vivo [26]) was 616 ng·h/mL and the AUC(0-t) (in vivo [27]) was 102 ng·h/mL. For the same compound, the Cmax (in vivo [28]) was 2050 ng/mL, the half-life [29] was 38.4 min and the half-life [30] was 12 min. For the same compound, the bioavailability (in vivo [31]) was 7.3%.
